# pIC50: −log10 of the molar value. Activity calls are given as the source filed them. The calls are words filed in the database; no cut-off is given here.
# Legend:
# [1] = Toxicity in Balb/c nude mouse xenografted with human HepG2 cells assessed as change in body weight at 0.2 mg/kg, ip administered once daily for 15 days measured during compound dosing; type: organism-based; settings: in vivo, 360 h
# How it was run: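 Xenografted nude mice (8/group) received ip doses once daily for two weeks, starting one week after HepG2 inoculation. Body weight was recorded throughout the treatment period.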
# Hepatocyte = assay: Cytotoxicity against primary hepatocytes (unknown origin) after 48 hrs by XTT assay; type: cell-based
# HepG2 [2] = assay: Antitumor activity against human HepG2 cells xenografted in Balb/c nude mouse assessed as reduction in tumor growth at 0.2 mg/kg, ip administered once daily for 15 days; type: functional, organism-based
# How it was run: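 HepG2 cells were inoculated into nude mice, and daily ip dosing began one week later and ran for two weeks. Tumour volume was followed over the treatment, and tumours were weighed and imaged at the end. n = 8 mice/group; Student's t test was used against the control.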
# [3] = Renal toxicity in Balb/c nude mouse xenografted with human HepG2 cells assessed as increase in serum creatinine levels at 0.2 mg/kg, ip administered once daily for 15 days; type: organism-based; settings: in vivo, 360 h
# How it was run: (§1)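 HepG2-xenografted nude mice were dosed every day for 15 days. Serum ALT, AST, creatinine and blood urea nitrogen were measured and compared with the control.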
# HepG2 [4] = assay: Cytotoxicity against human HepG2 cells after 48 hrs by XTT assay; type: functional, cell-based; settings: HepG2, 48 h
# [5] = Toxicity in Balb/c nude mouse at 0.2 mg/kg, ip; type: organism-based; settings: in vivo
# [6] = Hepatotoxicity in Balb/c nude mouse xenografted with human HepG2 cells assessed as effect on serum ALT levels at 0.2 mg/kg, ip administered once daily for 15 days; type: toxicity, organism-based; settings: in vivo, 360 h; how it was run: as §1
# [7] = Renal toxicity in Balb/c nude mouse xenografted with human HepG2 cells assessed as glomerular capillary loop lesions at 0.2 mg/kg, ip administered once daily for 15 days by hematoxylin and eosin staining based microscopic analysis; type: organism-based; settings: in vivo, 360 h
# How it was run: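 After 15 days of daily dosing, kidneys from xenografted nude mice were sectioned, H&E stained and examined at ×200 for glomerular capillary loop lesions, alongside control sections.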
# [8] = Hepatotoxicity in Balb/c nude mouse xenografted with human HepG2 cells assessed as effect on serum AST levels at 0.2 mg/kg, ip administered once daily for 15 days; type: toxicity, organism-based; settings: in vivo, 360 h; how it was run: as §1
# [9] = Hepatotoxicity in Balb/c nude mouse xenografted with human HepG2 cells assessed as pathological abnormalities at 0.2 mg/kg, ip administered once daily for 15 days by hematoxylin and eosin staining based microscopic analysis; type: toxicity, organism-based; settings: in vivo, 360 h
# [10] = molecular target: T1, General transcription and DNA repair factor IIH helicase/translocase subunit XPB (Homo sapiens, UniProt P19447); assay: Inhibition of […] ATPase activity in human HeLa cell nuclear extracts; type: cell-based
# T1 sequence (P19447 whole entry): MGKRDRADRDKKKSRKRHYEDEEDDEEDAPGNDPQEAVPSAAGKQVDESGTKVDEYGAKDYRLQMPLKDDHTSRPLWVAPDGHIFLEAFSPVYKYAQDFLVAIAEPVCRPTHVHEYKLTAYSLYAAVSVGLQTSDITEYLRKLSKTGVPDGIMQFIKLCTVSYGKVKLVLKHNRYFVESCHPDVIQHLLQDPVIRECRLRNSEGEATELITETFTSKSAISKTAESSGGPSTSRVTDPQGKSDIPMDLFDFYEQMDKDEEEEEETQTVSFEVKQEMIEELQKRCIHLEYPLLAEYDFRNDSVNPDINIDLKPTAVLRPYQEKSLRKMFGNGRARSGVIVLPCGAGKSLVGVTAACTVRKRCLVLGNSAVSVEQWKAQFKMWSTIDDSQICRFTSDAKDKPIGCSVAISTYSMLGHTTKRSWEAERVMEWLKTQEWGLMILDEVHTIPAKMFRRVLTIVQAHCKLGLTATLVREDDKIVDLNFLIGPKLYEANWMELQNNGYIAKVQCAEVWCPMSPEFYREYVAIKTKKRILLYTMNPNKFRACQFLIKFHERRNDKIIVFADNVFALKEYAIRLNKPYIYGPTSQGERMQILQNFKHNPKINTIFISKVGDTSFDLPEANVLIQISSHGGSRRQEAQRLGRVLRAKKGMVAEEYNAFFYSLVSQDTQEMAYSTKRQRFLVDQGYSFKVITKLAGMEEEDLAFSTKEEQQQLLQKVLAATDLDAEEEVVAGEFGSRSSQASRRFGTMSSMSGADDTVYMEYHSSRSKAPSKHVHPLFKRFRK
# [11] = Renal toxicity in Balb/c nude mouse xenografted with human HepG2 cells assessed as increase in serum BUN levels at 0.2 mg/kg, ip administered once daily for 15 days; type: organism-based; settings: in vivo, 360 h; how it was run: as §1
# carboxyl ester hydrolase = assay: Half life in human plasma assessed as carboxyl ester hydrolase-mediated compound degradation at 10 uM by UV-HPLC analysis; type: ADME, cell-free
# How it was run: (§2)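 Compound was incubated for 1 h in vitro in human plasma or human liver microsomes, and half-life was determined from its disappearance.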
# [12] = Cmax in KM mouse at 1 mg/kg, ip administered as single dose; type: ADME, organism-based; set-up: dose 1 mg/kg, route intraperitoneal; settings: in vivo
# How it was run: (§3)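 Mice received a single ip dose at 1.0 mg/kg. Levels were measured in plasma, liver and kidney with a validated analytical method, and plasma was sampled over time to 2 h and beyond. Derived values were absorption, distribution and terminal half-lives, tmax, Cmax and AUC tissue/plasma ratios.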
# [13] = Toxicity in Balb/c nude mouse at 1 mg/kg, ip; type: organism-based; settings: in vivo
# How it was run: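 In a preliminary experiment, nude mice were given a single ip dose of 1.0 mg/kg and observed for toxic symptoms.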
# [14] = Time at which plasma concentration stays above in vitro IC50 for antiproliferative activity against human HepG2 cells in KM mouse at 1 mg/kg, ip administered as single dose; type: organism-based; settings: in vivo; how it was run: as §3
# HepG2 [15] = assay: Cytotoxicity against human HepG2 cells after 48 hrs in presence of NQO1 inhibitor dicoumarol by XTT assay; type: functional, cell-based
# [16] = molecular target: T2, NAD(P)H dehydrogenase [quinone] 1 (Homo sapiens, UniProt P15559); assay: Prodrug activation in human HepG2 cell lysates assessed as NQO1-mediated CX-21 formation at 10 uM up to 60 mins in presence of NADPH by HPLC analysis; type: subcellular, Lysate; settings: hepg2, 1 h
# [17] = Hepatotoxicity in Balb/c nude mouse xenografted with human HepG2 cells assessed as effect on serum AST levels at 0.3 to 1 mg/kg, ip administered once daily for 15 days; type: toxicity, organism-based; settings: in vivo, 360 h
# How it was run: (§4)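 Nude mice were dosed ip every day for 15 days at 0.2 mg/kg (reference), 0.3 mg/kg or 1.0 mg/kg. Serum ALT, AST, creatinine and BUN were measured. Kidney sections were H&E stained and examined at X200. Comparisons were made against control.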
# [18] = Distribution half life in KM mouse at 1 mg/kg, ip administered as single dose; type: ADME, organism-based; settings: in vivo, read-out: alphat1/2; how it was run: as §3
# [19] = Cytotoxicity against human skin fibroblasts after 48 hrs by XTT assay
# [20] = Ratio of AUC in KM mouse kidney to plasma at 1 mg/kg, ip administered as single dose; type: ADME, organism-based; settings: other tissue; how it was run: as §3
# HepG2 [21] = assay: Antitumor activity against human HepG2 cells xenografted in Balb/c nude mouse assessed as reduction in tumor growth at 0.3 to 1 mg/kg, ip administered once daily for 15 days; type: functional, organism-based
# How it was run: (§5)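 HepG2 xenograft in nude mice. Dosing began one week after cell inoculation, ip once daily for two weeks. Tumor volume was followed during treatment, tumor weight taken at the end, and body weight monitored throughout. n = 8 mice/group; Student's t test against control.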
# [22] = Hepatotoxicity in Balb/c nude mouse xenografted with human HepG2 cells assessed as pathological abnormalities at 0.3 to 1 mg/kg, ip administered once daily for 15 days by hematoxylin and eosin staining based microscopic analysis; type: toxicity, organism-based; settings: in vivo, 360 h
# [23] = Tmax in KM mouse at 1 mg/kg, ip administered as single dose; type: ADME, organism-based; settings: in vivo; how it was run: as §3
# [24] = molecular target: T2, NAD(P)H dehydrogenase [quinone] 1; assay: Prodrug activation in human HepG2 cell lysates assessed as NQO1-mediated CX-21 formation at 10 uM after 60 mins in presence of NADPH and NQO1 inhibitor dicoumarol by HPLC analysis; type: subcellular, Lysate; settings: hepg2, 1 h
# [25] = Toxicity in Balb/c nude mouse xenografted with human HepG2 cells assessed as change in body weight at 0.3 to 1 mg/kg, ip administered once daily for 15 days measured during compound dosing; type: organism-based; settings: in vivo, 360 h; how it was run: as §5
# [26] = Plasma concentration in KM mouse at 1 mg/kg, ip administered as single dose after 2 hrs; type: ADME, organism-based; settings: in vivo, BLD = below limit of detection; how it was run: as §3
# CYP450 = CYP450 (Homo sapiens, UniProt P04798+P05177+P05181+P08684+P10632+P10635+P11509+P11712+P13584+P20813+P20815+P20853+P24462+P24903+P33260+P33261+P51589+P78329+P98187+Q02928+Q08477+Q16678+Q16696+Q5TCH4+Q6VVX0+Q7Z449+Q8TAV3+Q96SQ9+Q9HB55); assay: Half life in human liver microsomes assessed as CYP450-mediated compound degradation at 10 uM by UV-HPLC analysis; type: ADME; how it was run: as §2
# Keratinocyte = assay: Cytotoxicity against human keratinocytes after 48 hrs by XTT assay; type: cell-based
# [27] = molecular target: NQO1 (NAD(P)H dehydrogenase [quinone] 1) (Homo sapiens, UniProt P15559); assay: Half life in human HepG2 cell lysates assessed as NQO1-mediated compound degradation at 10 uM in presence of NADPH by HPLC analysis; type: ADME, subcellular, Lysate
# A549 = assay: Cytotoxicity against human A549 cells after 48 hrs by XTT assay; type: functional, cell-based; settings: A549, 48 h
# [28] = molecular target: T2, NAD(P)H dehydrogenase [quinone] 1; assay: Prodrug activation in human HepG2 cell lysates assessed as NQO1-mediated triptolide formation at 10 uM after 60 mins in presence of NADPH and NQO1 inhibitor dicoumarol by HPLC analysis; type: subcellular, Lysate; settings: hepg2, 1 h
# [29] = Hepatotoxicity in Balb/c nude mouse xenografted with human HepG2 cells assessed as effect on serum ALT levels at 0.3 to 1 mg/kg, ip administered once daily for 15 days; type: toxicity, organism-based; settings: in vivo, 360 h; how it was run: as §4
# [30] = Therapeutic index, ratio of IC50 for primary hepatocytes (unknown origin) to IC50 for human HepG2 cells; type: toxicity; settings: primary hepatocytes (unknown origin) versus HepG2 cells, read-out: Ratio IC50
# HeLa = assay: Cytotoxicity against human HeLa cells after 48 hrs by XTT assay; type: functional, cell-based
# [31] = molecular target: T2, NAD(P)H dehydrogenase [quinone] 1; assay: Prodrug activation in human HepG2 cell lysates assessed as NQO1-mediated triptolide formation at 10 uM up to 60 mins in presence of NADPH by HPLC analysis; type: subcellular, Lysate; settings: hepg2, 1 h
# [32] = Terminal half life in KM mouse at 1 mg/kg, ip administered as single dose; type: ADME, organism-based; settings: in vivo, read-out: beta t1/2; how it was run: as §3
# [33] = Ratio of AUC in KM mouse liver to plasma at 1 mg/kg, ip administered as single dose; type: ADME, organism-based; settings: other tissue; how it was run: as §3
# [34] = Plasma concentration in KM mouse at 1 mg/kg, ip administered as single dose at 2 hrs post dose; type: ADME, organism-based; how it was run: as §3
# HepG2 [35] = assay: Cytotoxicity against human HepG2 cells up to 20 uM after 48 hrs by XTT assay; type: functional, cell-based
# T2 sequence (P15559 whole entry): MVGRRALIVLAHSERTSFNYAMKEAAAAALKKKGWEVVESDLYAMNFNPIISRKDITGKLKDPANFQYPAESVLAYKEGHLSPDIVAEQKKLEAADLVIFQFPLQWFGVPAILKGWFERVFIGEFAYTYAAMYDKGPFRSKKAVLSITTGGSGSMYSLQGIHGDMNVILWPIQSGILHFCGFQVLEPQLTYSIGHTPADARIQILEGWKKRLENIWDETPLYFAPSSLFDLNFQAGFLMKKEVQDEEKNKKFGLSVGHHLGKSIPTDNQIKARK
# Chain of NQO1 (NAD(P)H dehydrogenase [quinone] 1) (P15559 whole entry): as above
smiles,measurement,setting,value
CC(C)[C@]12O[C@H]1[C@@H]1O[C@]13[C@]1(O[C@H]1C[C@H]1C4=C(CC[C@@]13C)C(=O)OC4)[C@@H]2O [TRIPTOLIDE],Activity,[1],Non-Toxic
same,pIC50,Hepatocyte,7.42
same,Activity,HepG2 [2],Active
same,Activity,[3],Toxic
same,pIC50,HepG2 [4],7.36
same,Activity,[5],Non-Toxic
same,Activity,[6],Non-Toxic
same,Activity,[7],Toxic
same,Activity,[8],Non-Toxic
same,Activity,[9],Non-Toxic
same,inhibition (INH),[10],Active
same,Activity,[11],Toxic
CC1=C(C)C(=O)C(C(C)(C)CC(=O)O[C@@H]2[C@@]3(C(C)C)O[C@H]3[C@@H]3O[C@]34[C@]23O[C@H]3C[C@H]2C3=C(CC[C@@]24C)C(=O)OC3)=C(C)C1=O,half-life at 10 µM,carboxyl ester hydrolase,> 60 min
same,Cmax,[12],243 ng/mL
same,Activity,[13],Non-Toxic
same,Time,[14],40 min
same,Activity,HepG2 [15],inactive
same,Drug metabolism,[16],Metabolite_Detected
same,Activity,[17],Non-Toxic
same,half-life,[18],15.1 min
same,pIC50,[19],< 6.00
same,Ratio,[20],< 5%
same,Activity,HepG2 [21],Active
same,pIC50,Hepatocyte,6.27
same,Activity,[22],Non-Toxic
same,Tmax,[23],3 min
same,Drug metabolism,[24],Metabolite_Notdetected
same,Activity,[25],Non-Toxic
same,pIC50,HepG2 [4],7.27
same,Cp,[26],Bld
same,half-life at 10 µM,CYP450,> 60 min
same,pIC50,Keratinocyte,< 6.00
same,half-life at 10 µM,[27],7.27 min
same,pIC50,A549,7.23
same,Drug metabolism,[28],Metabolite_Notdetected
same,Activity,[29],Non-Toxic
same,inhibition (INH),[10],Not Active
same,selectivity ratio,[30],9.89
same,pIC50,HeLa,7.42
same,Drug metabolism,[31],Metabolite_Detected
same,half-life,[32],154 min
same,Ratio,[33],< 5%
same,concentration at 2 h,[34],1.38 ng/mL
O=c1oc2ccccc2c(O)c1Cc1c(O)c2ccccc2oc1=O,Activity,HepG2 [35],inactive

# From ChEMBL document CHEMBL4382274, “NQO1-Selective Activated Prodrug of Triptolide: Synthesis and Antihepatocellular Carcinoma Activity Evaluation” (ACS Med Chem Lett, 2018)
